# Bioassay records: PubChem BioAssay, Johns Hopkins Ion Channel Center
# Hits are enriched below; roughly 2.3% of the tested compounds scored in any of these assays.
# TRPC6 activator = activates the mouse TRPC6 cation channel; 310,000 tested, 0.13% active; Q61143; B-score at 10 µM; HEK293-TRPC6 membrane potential dye fluorescence; active compounds read high; AID 2550;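 active = B-score of the integrated fluorescence ratio above library mean plus 3 SD, and starting fluorescence ratio within library mean plus 5 SD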;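 also: higher score means more depolarization so channel activation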
# Target sequence (Q61143 whole entry, looked up): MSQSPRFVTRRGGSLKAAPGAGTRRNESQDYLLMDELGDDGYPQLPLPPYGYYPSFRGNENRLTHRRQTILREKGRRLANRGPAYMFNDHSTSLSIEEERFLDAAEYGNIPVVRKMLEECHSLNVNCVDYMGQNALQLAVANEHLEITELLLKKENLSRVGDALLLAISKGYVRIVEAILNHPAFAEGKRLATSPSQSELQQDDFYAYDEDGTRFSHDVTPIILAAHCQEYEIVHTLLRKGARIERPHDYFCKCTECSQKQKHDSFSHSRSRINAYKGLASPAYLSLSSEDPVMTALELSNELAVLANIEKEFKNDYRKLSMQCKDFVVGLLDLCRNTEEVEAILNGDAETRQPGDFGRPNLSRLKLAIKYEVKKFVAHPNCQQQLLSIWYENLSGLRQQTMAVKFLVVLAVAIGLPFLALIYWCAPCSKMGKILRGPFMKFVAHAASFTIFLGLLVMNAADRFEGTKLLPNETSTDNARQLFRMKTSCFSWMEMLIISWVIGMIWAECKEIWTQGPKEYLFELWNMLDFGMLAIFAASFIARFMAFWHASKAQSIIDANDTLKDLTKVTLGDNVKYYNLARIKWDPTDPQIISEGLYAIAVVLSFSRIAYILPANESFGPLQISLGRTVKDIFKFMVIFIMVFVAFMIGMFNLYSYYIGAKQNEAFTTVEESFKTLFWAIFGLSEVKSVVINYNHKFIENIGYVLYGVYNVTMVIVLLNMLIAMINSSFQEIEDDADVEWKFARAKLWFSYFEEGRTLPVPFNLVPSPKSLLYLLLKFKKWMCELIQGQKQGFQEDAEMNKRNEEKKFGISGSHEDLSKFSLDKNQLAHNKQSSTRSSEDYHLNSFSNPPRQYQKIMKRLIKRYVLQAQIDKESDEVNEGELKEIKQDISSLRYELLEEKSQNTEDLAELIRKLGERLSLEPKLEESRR
# TRPC4 agonist = activators of mouse TRPC4 channel. HEK293 TRPC4beta/mu-opioid, Fluo4 calcium fluorescence; active compounds read high. B-score at 10 µM. 310,000 tested, 0.49% active. AID 2237;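 active = B-score above 5 SD of library B-scores, and initial fluorescence ratio not above library mean plus 5 SD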;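 also: positive B-score marks a calcium rise read as TRPC4 activation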
#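 Assay system – TRPC4beta and mu-opioid receptor HEK293 stable cells · Measured by – Fluo4 fluorescence, kinetic · Schedule – dye loading 45 min room temperature, 110 s kinetic read · Read-out – B-scored integrated calcium fluorescence ratio · Controls – buffer and maximal DAMGO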
# TRPC6 inh = mouse TRPC6 channel inhibition; HEK293-TRPC6, membrane potential dye, ACh-evoked depolarization; active compounds read low; B-score at 10 µM; 310,000 tested, 1.1% active; Q61143;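 active = B-score under library mean minus 3 SD, initial fluorescence not abnormally high, positive integrated signal ratio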;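 also: B-score derived from integrated fluorescence ratio over the kinetic read; more negative B-score means stronger inhibition of depolarization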
# TRPC4 PAM = TRPC4 (mouse) allosteric potentiation; Q9QUQ5; HEK293 TRPC4beta/mu-opioid, DAMGO EC20, Fluo-4 Ca2+ flux; active compounds read high; B-score at 10 µM; 310,000 tested, 0.42% active;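 active = B-score of calcium response area above 5 SD of library B-scores, with initial fluorescence ratio within 5 SD of library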;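 also: B-score of integrated fluorescence ratio over time as area under calcium response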
# TRPC4 inh = TRPC4 (mouse) channel inhibition; HEK293 TRPC4beta/mu-opioid, DAMGO-evoked Fluo4 calcium flux; active compounds read low; Q9QUQ5; AID 2247; B-score at 10 µM; 300,000 tested, 0.39% active;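 active = B-score over 3 SD under the library average, no early fluorescence shift, positive overall ratio signal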
#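 Signal: kinetic Fluo4 fluorescence imaging of calcium influx. Material: stable TRPC4beta/mu-opioid receptor HEK293 cells. Probe or stimulus: DAMGO in two steps, submaximal then maximal.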
# TRPC4 sel inh 2 = second check of whether TRPC6 inhibitors also affect mouse TRPC4. inhibition, % at 10 µM. 920 tested, 42% active. HEK293 TRPC4/MOR, membrane potential dye fluorescence; channel activated by saturating DAMGO dose. AID 2776. shares compounds with TRPC6 inh;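 active = compounds whose fluorescence signal differed from control wells by over 3 SD, either direction, in both duplicate plates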
# TRPC4 spec = selectivity of TRPC6 inhibitors: effect on mouse TRPC4; shares compounds with TRPC6 inh; HEK293 TRPC4/mu-opioid, membrane potential fluorescence; activity change, negative = inhibition, % at 10 µM; 920 tested, 61% active;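 active = rise or fall in signal beyond 3 SD of buffer-only wells in both replicate plates, either sign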;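 also: integrated kinetic ratio of fluorescence range over baseline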
# HEK293 MPD ctr 2-1 = parental HEK293 nonspecific activity of TRPC6 inhibitors, second screen; shares compounds with TRPC6 inh; parental HEK293 membrane potential dye fluorescence; maximal acetylcholine challenge after compound addition; signal change vs control, % at 10 µM; 920 tested, 31% active;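 active = membrane potential signal moving either way by over 3 SD of the maximum-effect control, in both duplicate plates, meaning non-specific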
# HEK293 MPD ctr-1 = parental HEK293 nonspecific activity of TRPC6 inhibitors. 920 tested, 60% active. shares compounds with TRPC6 inh. AID 2780. parental HEK293 membrane potential dye fluorescence. membrane potential signal change, % at 10 µM;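 active = membrane potential signal shifting up or down by more than 3 SD of buffer-only wells, on both duplicate plates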
# HEK293 MPD ctr-2 = parental HEK293 nonspecific activity of TRPC6 modulators. shares compounds with TRPC6 inh. membrane potential dye fluorescence. membrane potential signal change, % at 10 µM. 2,400 tested, 51% active;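 active = membrane potential signal moves up or down beyond 5 SD from buffer-only wells, on both duplicate plates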
# HEK293 MPD ctr 2-2 = second counter-screen for TRPC6 modulators: effect in parental HEK293 cells. shares compounds with TRPC6 inh. membrane potential dye fluorescence; after compound, maximal acetylcholine stimulation. inhibition, % at 10 µM. AID 488926. 2,400 tested, 14% active;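 active = membrane potential signal drops by more than 5 SD from the mean control signal, in both duplicate plates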;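 also: plate controls were acetylcholine ECmax control wells for no effect and buffer only wells for full effect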
# TRPC4 ctr mod = mouse TRPC4 off-target activity of TRPC6 modulators | shares compounds with TRPC6 inh | percent change from control (negative = decrease, positive = increase), % at 10 µM | HEK293 TRPC4/mu-opioid, membrane potential fluorescence | 2,400 tested, 69% active;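 active = membrane potential signal moved up or down beyond 5 SD of buffer control wells, in both duplicate plates, actives on both sides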;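 also: plate controls were assay buffer wells for no effect and DAMGO maximal-effect wells for full effect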
# TRPC4/MOR inh 2 = mouse TRPC4 off-target activity of TRPC6 modulators, second screen | shares compounds with TRPC6 inh | HEK293 TRPC4/mu-opioid, membrane potential dye fluorescence; stimulated with maximal-effect DAMGO | inhibition, % at 10 µM | 2,400 tested, 55% active | AID 488928;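 active = drop in membrane potential signal beyond 5 SD of the control wells in both duplicate plates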;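 also: TRPC4 counter screen for TRPC6 hits run under conditions tuned for TRPC6 not TRPC4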
# TRPC6 block conf = confirmation of mouse TRPC6 inhibitors; shares compounds with TRPC6 inh; HEK293-TRPC6, membrane potential dye, ACh-evoked depolarization; inhibition, % at 10 µM; 3,300 tested, 43% active;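 active = fluorescence ratio falls more than 5 SD below the full-stimulation control mean, in both duplicate runs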;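 also: integrated fluorescence ratio of peak minus minimum over baseline after agonist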
# TRPC6 act conf = mouse TRPC6 activator confirmation | 2,800 tested, 11% active | activation, % at 10 µM | shares compounds with TRPC6 inh | HEK293-TRPC6 membrane potential dye fluorescence, FDSS;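 active = ratio signal rise beyond 5 SD above unstimulated control wells' mean, seen in both duplicate runs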;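 also: plate controls were buffer EC0 wells for no effect and acetylcholine ECmax response for full effect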
# Numbers without * were called inactive; i = inactive; / = no result shown.
SMILES,TRPC6 activator,TRPC4 agonist,TRPC6 inh,TRPC4 PAM,TRPC4 inh,HEK293 MPD ctr-2,HEK293 MPD ctr 2-2,TRPC4 ctr mod,TRPC4/MOR inh 2,TRPC6 block conf,TRPC6 act conf,others
O=C(Nc1ccc2oc(=O)ccc2c1)c1cccnc1,i,i,-6.3*,i,i,-180%*,i,-31%*,i,i,i,
Cn1c(-c2ccc3c(c2)OCO3)cnc1NCc1ccc(Cl)cc1,i,i,-6.2*,i,i,i,i,i,76%*,48%*,i,
CC1CCN(C2=C(NS(=O)(=O)c3ccccc3)C(=O)c3ccccc3C2=O)CC1,i,i,-7.7*,i,i,i,i,-27%*,82%*,i,i,
COc1ccc(CCNC(=O)CCS(=O)(=O)c2ccc3c(c2)oc(=O)n3C)cc1OC,i,i,i,i,i,/,/,/,/,/,/,
COc1ccc(N2CCN(C(=O)C(=O)c3c(C)[nH]c4ccccc34)CC2)cc1,i,i,i,i,i,/,/,/,/,/,/,
O=C(N/N=C/c1ccccc1OC(F)F)NC1CCCCC1,i,i,i,i,i,/,/,/,/,/,/,
COc1ccc(C(=O)NC(=S)Nc2ccc(CN3CCCCC3)cc2)cc1Cl,i,i,i,i,i,/,/,/,/,/,/,
Cc1onc(-c2c(F)cccc2Cl)c1C(=O)NC(=S)Nc1c(C)n(C)n(-c2ccccc2)c1=O,i,i,-9.2*,i,i,/,/,/,/,i,i,TRPC4 sel inh 2=i;TRPC4 spec=i;HEK293 MPD ctr 2-1=38%*;HEK293 MPD ctr-1=i
CCn1c(=NC(=O)CSC(C)=O)sc2cc(OC)ccc21,17*,i,i,i,i,i,i,9.0%*,i,/,152%*,
O=C(O)C1CCN(C(=O)Cc2ccccc2)CC1,i,i,i,i,i,/,/,/,/,/,/,
CC(C)(C)[C@H]1C=C(C(=O)Nc2ccccc2)O[C@@H](OCc2ccc(CO)cc2)C1,i,i,i,i,i,/,/,/,/,/,/,
O=C(NCCCN1CCOCC1)C1COc2ccccc2O1 (stereo not given),i,i,i,i,i,/,/,/,/,/,/,
Cc1c(OCC(=O)N2C[C@H]3C[C@@H](C2)c2cccc(=O)n2C3)ccc2c3c(c(=O)oc12)CCCC3,i,i,-7*,i,i,/,/,/,/,77%*,/,TRPC4 sel inh 2=i;TRPC4 spec=5.1%*;HEK293 MPD ctr 2-1=17%*;HEK293 MPD ctr-1=5.9%*
COc1ccccc1C(=O)NC(=O)CSc1nc(C)cs1,i,i,i,i,i,/,/,/,/,/,/,
CCOC(=O)C1CCN(C(=O)C2CCCN(S(=O)(=O)c3ccc(OCC)c(Cl)c3)C2)CC1 (stereo not given),i,i,i,i,i,/,/,/,/,/,/,
